Assay outcomes as filed in PubChem.
HTRA1 inhibitor = inhibitors of human serine peptidase HTRA1 | Q92743 | recombinant HTRA1, FP-rhodamine activity-based probe, fluorescence polarization | inhibition, % at 5.96 µM | hit rate 0.5% among 340,000; in the data active = inhibition above about 36%;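 also: 0% = enzyme with DMSO and 100% = wells lacking enzyme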
DDE Tn7 FP inh = DD(E)-Tn7 binding inhibition, primary FP screen | inhibition, % at 8.3 µM | hit rate 0.13% among 370,000 | FP displacement of FITC-Tn7 peptide from fibrin DD(E); 0% = median of compound wells per plate;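 active = inhibition above the mean of compounds falling within the control limits plus 3 SD of them, cut at about 14% in these data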;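 also: 0% = plate median of compound wells and 100% = 10 µM Aha-Tn7 peptide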
Target sequence (P02675 whole entry, looked up): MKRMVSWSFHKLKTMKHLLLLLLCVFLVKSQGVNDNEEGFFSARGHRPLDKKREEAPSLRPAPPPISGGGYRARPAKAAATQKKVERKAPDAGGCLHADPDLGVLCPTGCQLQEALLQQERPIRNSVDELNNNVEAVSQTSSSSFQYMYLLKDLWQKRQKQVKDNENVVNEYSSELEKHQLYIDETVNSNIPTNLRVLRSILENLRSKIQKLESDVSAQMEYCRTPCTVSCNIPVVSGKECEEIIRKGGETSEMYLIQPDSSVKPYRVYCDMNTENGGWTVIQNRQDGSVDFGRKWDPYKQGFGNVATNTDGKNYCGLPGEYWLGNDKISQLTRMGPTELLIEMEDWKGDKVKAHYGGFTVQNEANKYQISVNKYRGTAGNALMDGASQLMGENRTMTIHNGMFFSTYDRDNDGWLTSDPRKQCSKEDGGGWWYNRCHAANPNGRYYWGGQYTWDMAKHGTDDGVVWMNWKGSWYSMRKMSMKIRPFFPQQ
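Assay system: Human clot-derived fibrin DD(E) complex | Buffer or medium: Tris/NaCl/CaCl2 buffer, pH 7.8 | Repeats: One replicate per compound | Benchmarks: Aha-Tn7 high control | Measure: % inhibition scaled between sample-field median and high-control FP | Schedule: 10 min plus 3 h, room temperature | Signal: Fluorescence polarization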
Tn6 DDE FP = disrupts Tn6 cyclic peptide binding to fibrin D-Dimer-E complex. hit rate 0.21% among 370,000. AID 720509. inhibition, % at 8.3 µM. Fibrin DD(E) TRITC-Tn6 fluorescence polarization displacement. P02675;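 active = inhibition above a per-campaign cutoff: mean of compounds within control limits plus 3 SD, cut at about 15% in these data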;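 also: 0% = median of all compound wells on the plate and 100% = blocking peptide control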
ABHD4 inh = inhibitors of mouse ABHD4; purified mABHD4, FP-Rh probe fluorescence polarization; Q8VD66; AID 720543; inhibition, % at 8.92 µM; hit rate 0.54% among 370,000;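 active = inhibition exceeding the mean over every tested compound plus 3 SD, cut at about 30% in these data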;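 also: 0% = plate median of compound wells and 100% = S159A mutant with DMSO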
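System: mouse ABHD4 enzyme, wild type / Medium: HEPES pH 7.0, NaCl, Pluronic buffer / Reagent: FP-Rh activity-based fluorescent probe / Control set: S159A mutant high control, sample median low control / Detection: fluorescence polarization with parallel and perpendicular emission, 525/598 nm / Schedule: 45 min + 60 min at 25 °C / Compound dosing: 8.92 µM, single dose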
TCR-CD3 inh = human TCR-CD3 binding inhibition; TAMRA-labeled TCR probe fluorescence, biochemical; inhibition, % at 9.4 µM; hit rate 0.37% among 360,000; in the data active = inhibition above about 19%;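 also: recombinant mutant TCR 2C K166C tagged with TAMRA read by polarization; 0% = receptor in buffer alone and 100% = receptor with positive control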
Tn6 DDE ctr = counter-screen hit for Tn6 peptide-fibrin DD(E) binding disruption | shares compounds with Tn6 DDE FP | TRITC-Tn6 fluorescence polarization displacement; 0% = median of compound wells, not DMSO | inhibition, % at 8.3 µM | hit rate 2% among 680;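 active = inhibition above the mean of test compounds lying between the control limits plus 3 SD of those, cut at about 14% in these data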;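 also: 0% = median of compound wells and 100% = wells with Aha-Tn7 blocking peptide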
DDE Tn6 confirm = DD(E)-Tn6 binding inhibition, FP confirmation; shares compounds with Tn6 DDE FP; FP displacement of TRITC-Tn6 peptide from DD(E); 0% = per-plate median of test wells; hit rate 10% among 680; AID 720631; inhibition, % at 8.3 µM;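 active = inhibition above the mean of compounds lying within the control limits plus 3 SD, cut at about 16% in these data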;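 also: 100% = high control wells holding a competing inhibitor peptide at 10 µM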
Numbers without * were called inactive; / = not tested or not shown. A selection: hits, their analogues and other compounds. The true share with any hit is near 1.3%.

SMILES	HTRA1 inhibitor	DDE Tn7 FP inh	Tn6 DDE FP	ABHD4 inh	TCR-CD3 inh	Tn6 DDE ctr	DDE Tn6 confirm
CC1CN(C(=O)c2cc3ccccc3oc2=O)CC(C)O1 (stereo unspecified)	6	-2	3	9	-3	/	/
O=S(=O)(c1ccccc1)c1cnn(-c2ccccc2)c1-c1ccc(Cl)cc1	-27	4	16*	-10	0	3	-6
Cc1nc2ccc(N)cc2s1	-3	-2	15*	3	6	-5	-9
COCCOC(=O)c1cc(C(=O)c2cc(F)ccc2O)coc1=N	0	-3	-5	-2	0	/	/
Cc1ccc(C(=O)O)cc1NC(=O)Nc1cccc2ccccc12	8	7	-1	8	-7	/	/
Cc1cccc(NC(=O)CSc2nnc3ccc(-c4cccnc4)nn23)c1	3	-8	-1	0	-3	/	/
O=C(NCc1ccc(Cl)cc1)C1CCC(CNc2c(N3CCCCC3)c(=O)c2=O)CC1 (stereo unspecified)	3	-8	16*	7	1	8	4
COc1ccc(C(=O)NCc2ccc3c(c2)cc(C)n3C)cc1	6	-2	19*	14	16	6	-1
COC1=CC(=O)OC(c2ccc(C(F)(F)F)cc2)C1 (stereo unspecified)	/	9	16*	-1	-7	1	-5
CCOC(=O)C(=CNc1ccc(C)cc1C)C(=O)OCC	-2	3	15*	1	2	8	4
c1ccc(CSc2nc3ccccc3[nH]2)cc1	-8	2	4	-3	4	/	/
O=C(c1ccccc1)c1cccc(C(=O)c2ccccc2)c1	-16	/	/	/	/	/	/
N#C/C(=C\c1cccnc1)C(=O)Nc1ccccc1	0	1	-3	-4	4	/	/
COc1ccc(CNS(=O)(=O)NCc2ccc(C)cc2)cc1	-1	3	8	-13	-2	/	/
CC(C)C1OC2(C)OC(=N)C1(C#N)C(C#N)(C#N)C2c1ccccc1 (stereo unspecified)	7	9	20*	35*	18	-3	2
O=C1NC[C@@H](c2ccccc2)OC(=O)[C@@H](Cc2ccc(F)cc2)CC/C=C/C[C@@H]1CC(=O)N(CCO)Cc1ccccc1	-14	8	16*	-10	8	7	0
CC(C)(C)NC(=O)c1ccc2c3c(cccc13)CC2	8	7	-1	-1	2	/	/
CCc1ccccc1N1CSC2=C(C#N)C(c3ccccc3F)CC(=O)N2C1 (stereo unspecified)	-2	7	8	19	-2	/	/
Oc1ccc(Nc2nc(-c3ccc4ccccc4c3)cs2)cc1	32	-3	-7	6	-1	/	/
Cc1ccc(S(=O)(=O)/N=C/c2ccc(N(C)C)cc2)cc1	1	-1	-2	5	-11	/	/
O=C(CSc1ccc(Br)c2cccc(Cl)c12)Nc1ccc(S(=O)(=O)Nc2nccs2)cc1	-88	-1	27*	-96	5	5	0
COCC(=O)NCc1ccc2c(c1)cc(C)n2C	-2	3	21*	18	14	1	0
O=C(Nc1nc2c(Br)cccc2s1)c1ccc2c(c1)OCCO2	/	-3	38*	-30	/	3	-9
Cc1ccc(S(=O)(=O)CCC(=O)OCCOc2cccc(Br)c2)cc1	-21	-5	15*	0	10	7	8
Cc1oc(-c2ccccc2F)nc1CSCC(=O)NC1CCCC1	0	-6	-6	-2	6	/	/
SMILES	HTRA1 inhibitor	DDE Tn7 FP inh	Tn6 DDE FP	ABHD4 inh	TCR-CD3 inh	Tn6 DDE ctr	DDE Tn6 confirm
O=C(O)c1cccc(S(=O)(=O)Nc2ccccc2Cc2ccccc2)c1	0	1	0	6	-1	/	/
CCC(C)(C(=O)NC1CCCCC1)N(C(=O)Cc1cccs1)c1ccccc1 (stereo unspecified)	-8	0	15*	0	4	1	2
CCOC(Cn1c(CCCO)nc2ccccc21)OCC	7	-5	-2	2	-2	/	/
O=C(Nc1ccc(S(=O)(=O)Nc2ncccn2)cc1)C1CC(=O)N(c2ccc(Cl)cc2)C1 (stereo unspecified)	-1	5	17*	4	4	-1	-4
CCOc1ccc(CCN2C(=S)N([C@@H](Cc3ccc(O)cc3)CN3CCC[C@@H]3CN3C(=S)NC[C@@H]3CC(C)C)C[C@@H]2Cc2ccc(O)cc2)cc1	/	0	16*	-33	7	0	-6
CC(C)C(=O)N1N=C2CCCCC2C1(O)C(F)(F)F (stereo unspecified)	-6	0	8	0	8	/	/
C=C1CCN(c2ccc(C(=O)NCc3ccc(OC)cc3)cc2[N+](=O)[O-])CC1	-32	-1	15*	-7	-1	-3	-6
Cc1ccc(O)c(N=Nc2ccccc2)n1	1	-4	16*	-4	-2	1	1
CSc1ccccc1NC(=O)CN(C)C(=O)Cn1c(=O)oc2ccccc21	-2	-10	6	-1	-2	/	/
CC(=O)Nc1ccc2c(c1)C(C)(C)C(C)N2C (stereo unspecified)	/	-5	22*	-187	-53	2	7
COc1ccccc1C(C)NCC(=O)NC(=O)NCc1ccco1 (stereo unspecified)	-1	4	57*	-2	1	-5	-8
Cn1c(=O)n(C)c2cc(N3CCCC3)c(NC(=O)c3cccc(F)c3)cc21	4	6	15*	6	-2	6	1
O=C(Nc1cccc([N+](=O)[O-])c1)c1ccc([N+](=O)[O-])o1	7	-2	18*	2	-2	2	1
O=C(O)CN1C(=O)/C(=C\c2cc([N+](=O)[O-])ccc2OCc2ccccc2Cl)SC1=S	-55	10	-3	14	4	/	/
Cc1cc2c(NCC(C)O)ncnc2s1 (stereo unspecified)	1	5	0	-6	13	/	/
O=Nc1c(O)[nH]c2ccc(F)cc12	15	-2	-2	12	-2	/	/
CCN1CC2=C(OC(N)=C(C#N)C2c2ccccc2)/C(=C\c2ccccc2)C1 (stereo unspecified)	-8	-1	25*	-3	3	12	7
Cc1cc(C)n(CC(O)Cn2c(C)c(C)c3ccccc32)n1 (stereo unspecified)	-8	3	19*	1	7	-2	1
